In PMC4511165 (Biochemistry, 2015):
Entries after “also recorded” stand apart in the source; their conditions may differ.

Legend:
MMP-1 [1] = biological target: T1, MMP-1 (Homo sapiens, UniProt P03956); assay: HPLC-monitored hydrolysis of peptomeric THPs by MMP-1; type: biochemical; conditions: room temperature, 24 h; MALDI-TOF MS / HPLC of products
T1 sequence (P03956 100-469): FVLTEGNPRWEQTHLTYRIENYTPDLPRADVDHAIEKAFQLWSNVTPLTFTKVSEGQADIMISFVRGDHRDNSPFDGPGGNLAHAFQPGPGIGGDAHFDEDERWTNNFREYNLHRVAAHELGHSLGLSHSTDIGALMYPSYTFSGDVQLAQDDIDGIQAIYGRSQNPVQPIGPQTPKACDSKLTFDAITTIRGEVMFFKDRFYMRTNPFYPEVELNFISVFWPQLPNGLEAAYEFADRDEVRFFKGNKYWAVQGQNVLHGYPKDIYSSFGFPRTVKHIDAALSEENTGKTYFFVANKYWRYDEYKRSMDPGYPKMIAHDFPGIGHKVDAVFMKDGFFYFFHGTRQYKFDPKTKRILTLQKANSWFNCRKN
How it was run: (§1)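 Full-length human enzymes were activated with 1 mM […] for 60 min at 37 °C, then diluted to 100 nM in ice-cold TSB*Zn (Tris, NaCl, CaCl2, ZnCl2, Brij-35, pH 7.5). Substrates were pre-equilibrated in TSB at 4 °C for 24 h. Reactions used 20 nM enzyme at 1:1000 enzyme:substrate for 24 h at room temperature (some also at 37 °C). Reactions were quenched with 50 mM EDTA; triplicate RP-HPLC peak integration at 220 nm, with MALDI-TOF identifying products.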

MMP-8 [2] = biological target: T2, MMP-8 (Homo sapiens, UniProt P22894); assay: HPLC-monitored hydrolysis of peptomeric THPs by MMP-8; type: biochemical; conditions: room temperature, 24 h; MALDI-TOF MS / HPLC of products
How it was run: as §1

MMP-13 [3] = biological target: T3, MMP-13 (Homo sapiens, UniProt P45452); assay: HPLC-monitored hydrolysis of peptomeric THPs by MMP-13; type: biochemical; conditions: 24 h; for cleavage site, MMP-13: room temperature, MALDI-TOF MS / HPLC of products
How it was run: as §1

[4] = biological target: T4, MMP-14/MT1-MMP (ectodomain, soluble MT1-MMP) (Homo sapiens, UniProt P50281); assay: HPLC-monitored hydrolysis of peptomeric THPs by MT1-MMP; type: biochemical; conditions: room temperature, 24 h; MALDI-TOF MS / HPLC of products
How it was run: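 Soluble ectodomain was activated with 0.1 equiv trypsin-3 for 1 h at 37 °C. Trypsin was quenched with 100 equiv AEBSF for 15 min at room temperature, then the enzyme was diluted in cold TSB*Zn (pH 7.5). Substrates were pre-equilibrated in TSB at 4 °C for 24 h. Reactions used 20 nM enzyme at 1:1000 enzyme:substrate for 24 h at room temperature (some also at 37 °C). Reactions were quenched with 50 mM EDTA; triplicate RP-HPLC integration at 220 nm, MALDI-TOF for products.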

MMP-1 [5] = biological target: T1, MMP-1; assay: Hydrolysis of fluorogenic; type: biochemical; conditions: 30 °C; for hydrolysis of fluorogenic peptomer by MMP-1: FRET kinetic assay, TSB*Zn buffer
How it was run: (§2)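 Enzymes were activated with 1 mM […] at 37 °C for 60 min and diluted in TSB*Zn. The Mca/Dnp substrate was equilibrated in TSB at 4 °C for 24 h and quantified at 363 nm (εDnp 15900 M−1 cm−1). Twelve 1:1 dilutions were made from a 100 µM stock, and enzyme was added from a 100 nM 20× stock. Fluorescence was read every 8 s for 600 s at 30 °C, with a final read at 24 h. The 25 µM sample was analysed by HPLC for % cleavage; triplicate.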

MMP-8 [6] = biological target: T2, MMP-8; assay: Hydrolysis of fluorogenic; type: biochemical; conditions: 30 °C; for hydrolysis of fluorogenic peptomer by MMP-8: FRET kinetic assay, TSB*Zn buffer
How it was run: as §2

MMP-13 [7] = biological target: T3, MMP-13; assay: Hydrolysis of fluorogenic; type: biochemical
How it was run: as §2

[8] = biological target: T4, MMP-14/MT1-MMP (ectodomain, soluble MT1-MMP); assay: Hydrolysis of fluorogenic; type: biochemical
How it was run: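 Soluble ectodomain was activated with 0.1 equiv trypsin-3 for 1 h at 37 °C, quenched with AEBSF and diluted in TSB*Zn. The Mca/Dnp substrate was equilibrated in TSB at 4 °C for 24 h and quantified at 363 nm. Twelve 1:1 dilutions were made from a 100 µM stock, and enzyme was added from a 100 nM 20× stock. Fluorescence was read every 8 s for 600 s at 30 °C, with a final read at 24 h. The 25 µM sample was analysed by HPLC for % cleavage; triplicate.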

MMP-3 = MMP-3 (Homo sapiens, UniProt P08254); assay: Hydrolysis of Ac-pfTHP-1 by noncollagenolytic MMP-3; type: biochemical; conditions: data not shown
MMP-1 [9] = biological target: T1, MMP-1; assay: Inhibition of MMP-1 by non-cleaved peptomers; type: biochemical; conditions: MS-1 up to 200 µM; concentration for MS-2 not given; data not shown
MMP-8 [10] = biological target: T2, MMP-8; assay: Inhibition of MMP-8 by non-cleaved peptomers; type: biochemical; conditions: MS-1 up to 200 µM; concentration for MS-2 not given; data not shown
MMP-13 [11] = biological target: T3, MMP-13; assay: Inhibition of MMP-13 by non-cleaved peptomers; type: biochemical; conditions: MS-1 up to 200 µM; concentration for MS-2 not given; data not shown
MMP-14/MT1-MMP = MMP-14/MT1-MMP (Homo sapiens, UniProt P50281); assay: Inhibition of MT1-MMP by non-cleaved peptomers; type: biochemical; conditions: MS-1 up to 200 µM; concentration for MS-2 not given; data not shown
CD thermal transition = type: physicochemical; conditions: decrease relative to α1(I)772–786 THP
[12] = RP-HPLC, 25 µM peptomer, 24 h, data not shown
[13] = RP-HPLC, 25 µM peptomer, 30 °C, 24 h, data not shown

T2 sequence (P22894 101-467): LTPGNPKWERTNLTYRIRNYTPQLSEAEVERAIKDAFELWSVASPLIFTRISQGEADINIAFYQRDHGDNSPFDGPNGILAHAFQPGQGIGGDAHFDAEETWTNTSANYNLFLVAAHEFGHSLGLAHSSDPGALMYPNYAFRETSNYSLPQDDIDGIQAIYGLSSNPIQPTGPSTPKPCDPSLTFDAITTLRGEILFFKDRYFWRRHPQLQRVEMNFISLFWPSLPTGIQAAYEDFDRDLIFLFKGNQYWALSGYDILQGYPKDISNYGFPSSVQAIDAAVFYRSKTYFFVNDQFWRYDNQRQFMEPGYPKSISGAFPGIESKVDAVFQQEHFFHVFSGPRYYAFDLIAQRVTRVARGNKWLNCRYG
Chain of MMP-3 (P08254 100-477, species assumed): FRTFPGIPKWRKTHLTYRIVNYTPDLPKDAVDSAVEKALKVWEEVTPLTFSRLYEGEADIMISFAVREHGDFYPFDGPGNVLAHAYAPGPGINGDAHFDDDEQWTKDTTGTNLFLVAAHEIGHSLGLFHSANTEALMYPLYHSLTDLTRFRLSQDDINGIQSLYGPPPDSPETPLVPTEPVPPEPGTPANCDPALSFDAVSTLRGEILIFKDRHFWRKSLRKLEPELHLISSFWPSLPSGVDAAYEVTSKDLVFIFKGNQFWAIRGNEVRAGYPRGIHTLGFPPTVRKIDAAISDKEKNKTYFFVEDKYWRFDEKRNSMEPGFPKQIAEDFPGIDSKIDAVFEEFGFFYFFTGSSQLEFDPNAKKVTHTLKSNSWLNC

(GPO)4GPQGIAGQRGVVG-NLeu-O(GPO)4-NH2 [MS-7]
cleavage site, MMP-1 (MMP-1 [1]): Gly775–Ile776 bond
cleavage site, MMP-8 (MMP-8 [2]): Gly775–Ile776 bond
difference in MMP-13 hydrolysis versus parent THP (MMP-13 [3]; 37 °C, RP-HPLC, peptomer better substrate than parent THP): 2 fold
cleavage site, MMP-13 (MMP-13 [3]): Gly775–Ile776 bond
cleavage site, MT1-MMP [4]: Gly775–Ile776 bond

Ac-(GPO)4-GP-Lys(Mca)-G-Sar-AGQRGV-Lys(Dnp) G-NLeu-O(GPO)4-NH2 [Ac-pfTHP-1]
hydrolysis of fluorogenic peptomer by MMP-1 (MMP-1 [5]): unable to hydrolyze
hydrolysis by MMP-1 (MMP-1 [5]; [12]): < 1%
hydrolysis of fluorogenic peptomer by MMP-8 (MMP-8 [6]): unable to hydrolyze
hydrolysis by MMP-8 (MMP-8 [6]; [12]): < 2%
hydrolysis by MMP-13 (MMP-13 [7]; [13]): 65%
cleavage site of fluorogenic peptomer, MMP-13 (MMP-13 [7]): between Gly778 and Gln779
hydrolysis by MT1-MMP [8, 13]: 22%
cleavage sites of fluorogenic peptomer, MT1-MMP [8]: Gly781–Val782 and Arg780–Gly781 bonds
hydrolysis by MMP-3 (MMP-3): not able to hydrolyze

(GPO)4GP-Lys(Mca)-G-Sar-AGQRGV-Lys(Dnp)-G- NLeu-O(GPO)4-NH2 [pfTHP-1]
hydrolysis of fluorogenic peptomer by MMP-1 (MMP-1 [5]): unable to hydrolyze
hydrolysis of fluorogenic peptomer by MMP-8 (MMP-8 [6]): unable to hydrolyze
cleavage site of fluorogenic peptomer, MMP-13 (MMP-13 [7]): between Gly778 and Gln779
cleavage sites of fluorogenic peptomer, MT1-MMP [8]: Gly781–Val782 and Arg780–Gly781 bonds

(GPO)4GPQGWAGQRGVVG-NLeu-O(GPO)4-NH2 [MS-10]
cleavage site, MMP-8 (MMP-8 [2]): Gly775-Trp776 bond
cleavage site, MMP-13 (MMP-13 [3]): Gly775-Trp776 bond
cleavage site, MT1-MMP [4]: Gly775-Trp776 bond; also recorded: occurring at several bonds

(GPO)4-GPQG-NIle-AGQRGVVGLO(GPO)4-NH2 [MS-1]
inhibition of MMP-1 (MMP-1 [9]): No inhibition
inhibition of MMP-8 (MMP-8 [10]): No inhibition
inhibition of MMP-13 (MMP-13 [11]): No inhibition
inhibition of MT1-MMP (MMP-14/MT1-MMP): No inhibition

(GPO)4GPQ-Sar-IAGQRGVVGLO(GPO)4-NH2 [MS-3]
Tm lower than that of parent THP by (CD thermal transition): 20 °C
cleavage site, MMP-1 (MMP-1 [1]): between Sar775 and Ile776
cleavage site, MMP-8 (MMP-8 [2]): between Sar775 and Ile776
cleavage site, MMP-13 (MMP-13 [3]): between Sar775 and Ile776
cleavage site, MT1-MMP [4]: between Sar775 and Ile776

(GPO)4G-Sar-QGIAGQRGVVGLO(GPO)4-NH2 [MS-4]
Tm lower than that of parent THP by (CD thermal transition): 4 °C

(GPO)4GPQ-Sar-IAGQRGVVG-NLeu-GLO(GPO)4- NH2 [MS-9]
Tm lower than that of parent THP by (CD thermal transition): 13.5 °C
cleavage site, MMP-1 (MMP-1 [1]): between Sar775 and Ile776
cleavage site, MMP-8 (MMP-8 [2]): between Sar775 and Ile776
cleavage site, MMP-13 (MMP-13 [3]): between Sar775 and Ile776
cleavage site, MT1-MMP [4]: between Sar775 and Ile776
